Experimental data taken from PMC3447998 (Biochemistry, 2012).
“Also recorded” adds a separate entry of the source.

Legend:
[1] = test system: endogenous NRMT (293LT cells); experiment: Co-precipitation of endogenous NRMT with FLAG-tagged substrate proteins; format: binding; conditions: C-terminally FLAG-tagged protein expressed in 293LT cells
Outline: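 C-terminally FLAG-tagged RCC1 or VRK2 expressed in 293LT cells, immunoprecipitated with anti-FLAG, and run on 10% polyacrylamide gel with Coomassie staining. On-bead material washed 3× with 100 mM ammonium bicarbonate (pH 8.0), then reduced, carbamidomethylated and digested with endoproteinase Glu-C (enzyme:protein 1:20). Peptides acidified to pH 3.5 and analysed by nano-LC-MS on C18 capillary columns.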

FLAG-tagged NRMT = experiment: Co-precipitation of endogenous proteins with FLAG-tagged NRMT; format: binding; conditions: FLAG-tagged NRMT expressed in 293LT cells; Coomassie-stained gel
Outline: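 NRMT carrying a C-terminal FLAG tag was expressed in 293LT cells. Endogenous partner proteins were co-immunoprecipitated with it. Immunoprecipitates were resolved on a 10% polyacrylamide gel and stained with Coomassie blue.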

[2] = test system: N-terminus of protein expressed in 293LT cells; format: cell-based; conditions: MS
Outline: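 FLAG-tagged constructs were transfected into 293LT cells by calcium phosphate and immunoprecipitated on anti-FLAG beads. Bead-bound protein was reduced, carbamidomethylated and Glu-C digested (1:20). Peptides went to nanoflow reverse-phase HPLC-microESI with a high-resolution MS scan, then 5–10 data-dependent CAD/ETD MS2 scans. Spectra were interpreted manually. Each form's summed extracted-ion-chromatogram area over all charge states was divided by the peptide's total area.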

N-terminus of protein = conditions: yeast and mammals; ref [24],[25]; cited from earlier work
[3] = test system: N-terminal methylation in mouse spleen; conditions: mouse spleen lysate/extract, MS
Outline: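 Proteins from mouse spleen extract were immunoprecipitated with anti-me3-SPK antibody. On-bead samples were washed in 100 mM ammonium bicarbonate pH 8.0, reduced, carbamidomethylated and digested with Glu-C (1:20). Peptides were analysed by nanoflow reverse-phase HPLC with CAD/ETD tandem MS. N-terminal modifications were assigned by manual interpretation of the spectra.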

Molecule | capture / co-precipitation of endogenous NRMT (in words) [1] | N-terminal acetylation reported (in words) (N-terminus of protein) | also measured
Mina53: possesses a potential N-terminal methylation motif, MPKKAKPT (protein) MPKKAKPTGSGKEEGPAPCKQMKLEAAGGPSALNFDSPSSLFESLISPIKTETFFKEFWEQKPLLIQRDDPALATYYGSLFKLTDLKSLCSRGMYYGRDVNVCRCVNGKKKVLNKDGKAHFLQLRKDFDQKRATIQFHQPQRFKDELWRIQEKLECYFGSLVGSNVYITPAGSQGLPPHYDDVEVFILQLEGEKHWRLYHPTVPLAREYSVEAEERIGRPVHEFMLKPGDLLYFPRGTIHQADTPAGLAHSTHVTISTYQNNSWGDFLLDTISGLVFDTAKEDVELRTGIPRQLLLQVESTTVATRRLSGFLRTLADRLEGTKELLSSDMKKDFIMHRLPPYSAGDGAELSTPGGKLPRLDSVVRLQFKDHIVLTVLPDQDQSDEAQEKMVYIYHSLKNSRETHMMGNEEETEFHGLRFPLSHLDALKQIWNSPAISVKDLKLTTDEEKESLVLSLWTECLIQVV | unable to capture endogenous NRMT | – | co-precipitation with FLAG-tagged NRMT (in words) (FLAG-tagged NRMT): co-precipitates; also recorded: co-precipitated with FLAG-tagged NRMT; cleavage of the initial Met residue ([2]; both samples, data not shown): 100%
PTPCAAX2: protein tyrosine phosphatase PTPCAAX2 (protein, UniProt Q12974 1-164, looked up) Protein tyrosine phosphatase …: MNRPAPVEISYENMRFLITHNPTNATLNKFTEELKKYGVTTLVRVCDATYDKAPVEKEGIHVLDWPFDDGAPPPNQIVDDWLNLLKTKFREEPGCCVAVHCVAGLGRAPVLVALALIECGMKYEDAVQFIRQKRRGAFNSKQLLYLEKYRPKMRLRFRDTNGHC | – | reported to be N-terminally acetylated | –
RCC1-FLAG: FLAG-tagged RCC1, possesses a S-P-K motif (protein, left off: FLAG, C-terminal, kept) SPKRIAKRRSPPADAIPKSKKVKVSHRSHSTEPGLVLTLGQGDVGQLGLGENVMERKKPALVSIPEDVVQAEAGGMHTVCLSKSGQVYSFGCNDEGALGRDTSVEGSEMVPGKVELQEKVVQVSAGDSHTAALTDDGRVFLWGSFRDNNGVIGLLEPMKKSMVPVQVQLDVPVVKVASGNDHLVMLTADGDLYTLGCGEQGQLGRVPELFANRGGRQGLERLLVPKCVMLKSRGSRGHVRFQDAFCGAYFTFAISHEGHVYGFGLSNYHQLGTPGTESCFIPQNLTSFKNSTKSWVGFSGGQHHTVCMDSEGKAYSLGRAEYGRLGLGEGAEEKSIPTLISRLPAVSSVACGASVGYAVTKDGRVFAWGMGTNYQLGTGQDEDAWSPVEMMGKQLENRVVLSVSSGGQHTVLLVKDKEQS | efficiently captured endogenous NRMT | – | capture / co-precipitation of endogenous NRMT (in words) ([1]; listed as RCC1): NRMT is co-precipitated
ENSA protein: protein with SQK-N-terminus (protein, UniProt O43768 2-121, looked up) Alpha-endosulfine: SQKQEEENPAEETGEEKQDTQEKEGILPERAEEAKLKAKYPSLGQKPGGSDFLMKRLQKGQKYFDSGDYNMAKAKMKNKQLPSAGPDKNLVTGDHIPTPQDLPQRKSSLVTSKLAGGQVE | – | reported to be N-terminally acetylated | –
MLC9: Myosin Light Chain isoform (protein, 100% N-terminally acetylated (by MS); left off: FLAG, C-terminal, kept) MSSKRAKAKTTKKRPQRATSNVFAMFDQSQIQEFKEAFNMIDQNRDGFIDKEDLHDMLASLGKNPTDEYLEGMMSEAPGPINFTMFLTMFGEKLNGTDPEDVIRNAFACFDEEASGFIHEDHLRELLTTMGDRFTDEEVDEMYREAPIDKKGNFNYVEFTRILKHGAKDKDD | cannot IP endogenous NRMT | – | N-terminal modification (in words) ([2]; 293LT cells, immunoprecipitated protein): not N-terminally methylated; N-terminal acetylation ([2]; over-expressed in 293LT cells): 100%; N-terminal methylation in vivo (in words) [3]: methylated at the N-terminus in vivo; also recorded: N-terminally methylated
TSNAX protein: protein with SNK-N-terminus (protein, UniProt Q99598 1-290, looked up) Translin-associated protein X: MSNKEGSGGFRKRKHDNFPHNQRREGKDVNSSSPVMLAFKSFQQELDARHDKYERLVKLSRDITVESKRTIFLLHRITSAPDMEDILTESEIKLDGVRQKIFQVAQELSGEDMHQFHRAITTGLQEYVEAVSFQHFIKTRSLISMDEINKQLIFTTEDNGKENKTPSSDAQDKQFGTWRLRVTPVDYLLGVADLTGELMRMCINSVGNGDIDTPFEVSQFLRQVYDGFSFIGNTGPYEVSKKLYTLKQSLAKVENACYALKVRGSEIPKHMLADVFSVKTEMIDQEEGIS | – | reported to be N-terminally acetylated | –
